According to ChEMBL document CHEMBL2390828, “Synthesis and biological characterization of spiro[2H-(1,3)-benzoxazine-2,4'-piperidine] based histone deacetylase inhibitors” (Eur J Med Chem, 2013):
pIC50: −log10 of the molar value. The source made the active and inactive calls. The rule behind the calls is not given here.

Tests used:
[1] = tested on: HCT-116; test: Cytotoxicity against human HCT116 cells; assay type: functional, cell-based
[2] = tested on: K562; test: Cytotoxicity against human K562 cells; assay type: functional, cell-based
[3] = target: Histone deacetylase; test: Inhibition of HDAC in human Hela cell nuclear extract after 15 mins; assay type: protein assay
[4] = tested on: A549; test: Cytotoxicity against human A549 cells; assay type: functional, cell-based
[5] = Cmax in CD1 mouse at 15 mg/kg, po; conditions: CD1, mouse, in vivo
[6] = Terminal half life in CD1 mouse at 5 mg/kg, iv and 15 mg/kg, po; assay type: ADME, organism-based; conditions: in vivo, read-out: beta t1/2 (converted)
Summary of the method: (§1)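 CD-1 mice got single doses of 5 mg/kg iv or 15 mg/kg orally. The iv vehicle was water with 3% DMSO and 9.7% encapsin. The oral vehicle was water with 5% DMSO and 9.5% encapsin. Plasma PK parameters were calculated, including AUC0–∞, clearance, half-life, Vss, cmax and oral bioavailability.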

[7] = Metabolic stability in human liver microsomes after 30 mins by LC-MS/MS analysis; assay type: ADME, Microsome; conditions: read-out: Stability
Summary of the method: (§2)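 Compounds were incubated with mouse or human liver microsomal preparation for 30 min at 37 °C. The reaction was stopped with CH3CN. Unmetabolized compound was quantified by LC-MS/MS in MRM mode and reported as percent remaining. Replicates n ≥ 2, mean values given.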

[8] = Clearance in CD1 mouse at 5 mg/kg, iv and 15 mg/kg, po; assay type: ADME, organism-based; conditions: in vivo; summary of the method: as §1
[9] = Solubility of the compound at pH 7.4; assay type: physicochemical; conditions: buffer
[10] = Oral bioavailability in CD1 mouse at 15 mg/kg; conditions: in vivo
[11] = Cmax in CD1 mouse at 5 mg/kg, iv; assay type: ADME, organism-based; set-up: dose 5 mg/kg, route intravenous; conditions: in vivo; summary of the method: as §1
[12] = AUC (0 to infinity) in CD1 mouse at 5 mg/kg, iv; assay type: ADME, organism-based; set-up: time infinity, dose 5 mg/kg, route intravenous; conditions: plasma; summary of the method: as §1
[13] = Volume of distribution at steady state in CD1 mouse at 5 mg/kg, iv and 15 mg/kg, po; assay type: ADME, organism-based; conditions: in vivo, read-out: Vdss; summary of the method: as §1
[14] = target: T1, Voltage-gated inwardly rectifying potassium channel KCNH2 (Homo sapiens, UniProt Q12809); test: Inhibition of human ERG channel
T1 sequence (Q12809 whole entry): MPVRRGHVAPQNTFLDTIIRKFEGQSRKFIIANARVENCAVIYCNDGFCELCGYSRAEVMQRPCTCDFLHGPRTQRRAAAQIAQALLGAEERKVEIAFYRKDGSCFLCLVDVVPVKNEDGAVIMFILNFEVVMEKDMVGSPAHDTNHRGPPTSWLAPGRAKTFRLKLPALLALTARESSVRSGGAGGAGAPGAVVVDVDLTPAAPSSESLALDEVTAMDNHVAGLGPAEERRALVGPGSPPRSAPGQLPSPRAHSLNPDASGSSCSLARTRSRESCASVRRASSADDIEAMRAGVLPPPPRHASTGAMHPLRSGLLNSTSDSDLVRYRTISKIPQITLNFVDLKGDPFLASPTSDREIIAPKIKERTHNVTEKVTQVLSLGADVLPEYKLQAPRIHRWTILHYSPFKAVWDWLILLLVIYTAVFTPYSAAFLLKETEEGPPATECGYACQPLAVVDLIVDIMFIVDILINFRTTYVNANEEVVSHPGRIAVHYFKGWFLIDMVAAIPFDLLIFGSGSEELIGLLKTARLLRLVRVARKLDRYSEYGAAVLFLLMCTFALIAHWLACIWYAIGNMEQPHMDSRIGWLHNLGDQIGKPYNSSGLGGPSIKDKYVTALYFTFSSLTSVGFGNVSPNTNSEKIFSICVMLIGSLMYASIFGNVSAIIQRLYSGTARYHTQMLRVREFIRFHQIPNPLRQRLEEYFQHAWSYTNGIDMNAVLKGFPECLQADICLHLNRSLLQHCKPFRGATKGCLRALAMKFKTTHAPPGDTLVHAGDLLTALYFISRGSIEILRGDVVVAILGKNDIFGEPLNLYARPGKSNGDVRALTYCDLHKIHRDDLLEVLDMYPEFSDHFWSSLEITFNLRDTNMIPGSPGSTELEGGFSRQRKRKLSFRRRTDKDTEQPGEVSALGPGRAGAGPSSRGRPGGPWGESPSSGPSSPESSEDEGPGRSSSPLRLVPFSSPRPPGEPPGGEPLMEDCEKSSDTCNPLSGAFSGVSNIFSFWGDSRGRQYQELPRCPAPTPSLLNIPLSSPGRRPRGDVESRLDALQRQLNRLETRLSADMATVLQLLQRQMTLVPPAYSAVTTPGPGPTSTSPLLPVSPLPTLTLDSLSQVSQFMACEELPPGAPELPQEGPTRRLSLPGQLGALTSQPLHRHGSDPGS

[15] = AUC (0 to infinity) in CD1 mouse at 15 mg/kg, po; assay type: ADME, organism-based; set-up: time infinity, dose 15 mg/kg, route oral; conditions: plasma; summary of the method: as §1
[16] = Metabolic stability in mouse liver microsomes after 30 mins by LC-MS/MS analysis; assay type: ADME, Microsome; conditions: read-out: Stability; summary of the method: as §2
[17] = Tmax in CD1 mouse at 5 mg/kg, iv and 15 mg/kg, po; assay type: ADME, organism-based; conditions: in vivo; summary of the method: as §1
[18] = tested on: HCT-116; test: Antitumor activity against human HCT116 cells […] in CD1 mouse at 150 mg/kg, po administered 5 days a week for 2 weeks relative to control; assay type: functional
Summary of the method: (§3)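 Female CD-1 nude mice received 5 × 10⁶ HCT116 cells subcutaneously in the flank. Once tumours reached 100 mm³, dosing was 75 or 150 mg/kg orally, once daily, 5 days/week for 2 weeks. Tumour volume and body weight were followed. Tumour/control (T/C) ratio was calculated against vehicle controls.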

[19] = tested on: HCT-116; test: Cell cycle arrest in human HCT116 cells assessed as accumulation at G2/M phase at higher dose after 24 hrs by propidium iodide staining-based FACS analysis; assay type: functional
Summary of the method: (§4)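 HCT116 colon carcinoma cells were exposed to several concentrations for 24 h. Cell-cycle profiles were read by flow cytometry, with G0/G1, G2/M and sub-G1 fractions scored.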

[20] = target: Histone deacetylase 3 (Homo sapiens, UniProt O15379); test: Inhibition of HDAC3 (unknown origin)
Sequence of Histone deacetylase 3 (O15379 whole entry): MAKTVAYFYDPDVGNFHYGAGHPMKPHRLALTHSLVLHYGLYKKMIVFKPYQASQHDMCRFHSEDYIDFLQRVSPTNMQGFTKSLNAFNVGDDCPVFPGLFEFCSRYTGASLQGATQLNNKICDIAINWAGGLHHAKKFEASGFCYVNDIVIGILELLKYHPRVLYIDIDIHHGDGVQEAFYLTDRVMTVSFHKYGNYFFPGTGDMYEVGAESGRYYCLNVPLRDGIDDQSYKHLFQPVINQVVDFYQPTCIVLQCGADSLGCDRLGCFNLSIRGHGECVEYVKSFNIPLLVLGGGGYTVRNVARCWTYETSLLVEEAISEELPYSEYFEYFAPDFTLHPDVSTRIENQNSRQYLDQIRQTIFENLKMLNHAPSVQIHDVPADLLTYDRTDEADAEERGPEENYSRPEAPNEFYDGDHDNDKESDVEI

[21] = tested on: HCT-116; test: Cell cycle arrest in human HCT116 cells assessed as accumulation at G0/G1 phase at lower dose after 24 hrs by propidium iodide staining-based FACS analysis; assay type: functional; summary of the method: as §4
[22] = tested on: HCT-116; test: Induction of apoptosis in human HCT116 cells assessed as increase in sub-G1 population after 24 hrs by propidium iodide staining-based FACS analysis; assay type: functional, cell-based; summary of the method: as §4
[23] = Permeability from apical to basolateral side across human Caco2 cells after 2 hrs by LC-MS analysis; assay type: ADME, cell-based; conditions: Caco-2, read-out: permeability
[24] = target: Histone deacetylase (Homo sapiens) (UniProt Q13547+O15379+Q9UBN7+Q92769+Q9UQL6+Q8WUI4+Q9BY41+Q96DB2+P56524+Q9UKV0+Q969S8); test: Inhibition of HDAC in human K562 cells assessed as increase in histone acetylation level after 2 to 8 hrs by flow cytometry; assay type: cell-based
Summary of the method: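 K562 cells were treated at 0.1, 0.5, 1 and 3 µM. Histone acetylation was measured by flow cytometry and reported as the ratio of acetylation level in treated over control cells.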

[25] = tested on: Mus musculus; test: Toxicity in CD1 mouse xenografted with human HCT116 cells assessed as body weight change at 75 to 150 mg/kg, po qd administered 5 days a week for 2 weeks; assay type: organism-based, HCT-116; set-up: dose 75-150 mg/kg, route oral; conditions: in vivo; summary of the method: as §3
[26] = target: Histone deacetylase 2 (Homo sapiens, UniProt Q92769); test: Inhibition of HDAC2 (unknown origin)
Sequence of Histone deacetylase 2 (Q92769 whole entry): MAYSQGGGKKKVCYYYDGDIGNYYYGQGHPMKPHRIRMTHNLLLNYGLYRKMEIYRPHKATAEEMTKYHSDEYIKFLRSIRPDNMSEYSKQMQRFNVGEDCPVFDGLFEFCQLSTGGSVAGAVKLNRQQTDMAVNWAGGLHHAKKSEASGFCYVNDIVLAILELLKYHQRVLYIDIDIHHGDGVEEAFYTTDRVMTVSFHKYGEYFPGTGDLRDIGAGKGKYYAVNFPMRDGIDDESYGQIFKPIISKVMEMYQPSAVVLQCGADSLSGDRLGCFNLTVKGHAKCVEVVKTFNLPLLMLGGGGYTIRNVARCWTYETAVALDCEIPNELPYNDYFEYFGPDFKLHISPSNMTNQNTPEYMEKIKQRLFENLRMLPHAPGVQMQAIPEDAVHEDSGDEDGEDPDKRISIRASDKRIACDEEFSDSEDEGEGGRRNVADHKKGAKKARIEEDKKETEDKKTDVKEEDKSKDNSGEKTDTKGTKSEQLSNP

[27] = tested on: HCT-116; test: Antitumor activity against human HCT116 cells […] in po dosed CD1 mouse administered 5 days a week for 2 weeks relative to control; assay type: functional, organism-based; summary of the method: as §3
[28] = tested on: Mus musculus; test: Inhibition of HDAC in human HCT116 cells […] in CD1 mouse at 75 to 150 mg/kg, po administered 5 days a week for 2 weeks by immunohistochemistry relative to control; assay type: functional, organism-based; conditions: HCT-116
Summary of the method: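 Tumours came from HCT116 xenograft-bearing CD-1 nude mice dosed orally at 75 or 150 mg/kg once daily, 5 days/week for 2 weeks. Sections were taken at the end of treatment from vehicle and treated mice. Histone acetylation was stained by immunohistochemistry (anti-acetyl H4 clone T25, 1:13,000) and scored by positive cells and signal intensity.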

[29] = target: T2, Protein deacetylase HDAC6 (Homo sapiens, UniProt Q9UBN7); test: Inhibition of HDAC6 (unknown origin)
T2 sequence (Q9UBN7 whole entry): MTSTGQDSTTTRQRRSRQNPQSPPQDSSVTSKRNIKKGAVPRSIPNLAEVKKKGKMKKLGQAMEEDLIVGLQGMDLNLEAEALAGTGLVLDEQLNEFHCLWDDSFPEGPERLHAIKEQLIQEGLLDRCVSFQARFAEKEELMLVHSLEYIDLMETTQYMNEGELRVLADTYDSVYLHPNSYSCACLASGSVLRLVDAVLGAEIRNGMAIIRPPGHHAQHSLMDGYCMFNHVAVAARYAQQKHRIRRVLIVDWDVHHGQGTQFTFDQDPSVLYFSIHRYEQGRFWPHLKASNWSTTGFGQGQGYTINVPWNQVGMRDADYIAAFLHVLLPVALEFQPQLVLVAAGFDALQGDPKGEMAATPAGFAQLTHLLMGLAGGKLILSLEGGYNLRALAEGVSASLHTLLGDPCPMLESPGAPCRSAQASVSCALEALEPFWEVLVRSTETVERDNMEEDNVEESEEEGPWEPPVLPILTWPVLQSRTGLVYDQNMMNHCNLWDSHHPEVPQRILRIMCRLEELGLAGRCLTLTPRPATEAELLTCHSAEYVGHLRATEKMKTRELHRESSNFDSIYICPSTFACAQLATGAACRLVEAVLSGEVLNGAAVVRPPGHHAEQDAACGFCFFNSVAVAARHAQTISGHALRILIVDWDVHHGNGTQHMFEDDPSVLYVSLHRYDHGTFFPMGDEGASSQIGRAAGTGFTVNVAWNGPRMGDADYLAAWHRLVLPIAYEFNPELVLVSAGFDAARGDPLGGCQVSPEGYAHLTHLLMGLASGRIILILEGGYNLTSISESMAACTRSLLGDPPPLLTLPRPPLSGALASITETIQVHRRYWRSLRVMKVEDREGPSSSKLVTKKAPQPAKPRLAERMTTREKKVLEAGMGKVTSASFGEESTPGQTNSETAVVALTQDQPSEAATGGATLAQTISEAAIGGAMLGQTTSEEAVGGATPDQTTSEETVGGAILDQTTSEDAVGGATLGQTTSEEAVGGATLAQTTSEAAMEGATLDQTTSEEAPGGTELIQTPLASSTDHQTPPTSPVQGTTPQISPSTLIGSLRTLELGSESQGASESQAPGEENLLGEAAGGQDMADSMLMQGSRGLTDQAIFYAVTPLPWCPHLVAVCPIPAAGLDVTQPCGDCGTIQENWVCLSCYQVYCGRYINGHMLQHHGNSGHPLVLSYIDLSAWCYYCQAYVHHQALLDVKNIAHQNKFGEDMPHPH

[30] = tested on: HCT-116; test: Antitumor activity against human HCT116 cells […] in CD1 mouse at 75 mg/kg, po administered 5 days a week for 2 weeks relative to control; assay type: functional; summary of the method: as §3
[31] = target: T1, Voltage-gated inwardly rectifying potassium channel KCNH2; test: Displacement of [3H]astemizole from human ERG channel transfected in HEK293 cells after 60 mins by liquid scintillation counting analysis; assay type: cell-based

Row | SMILES | IC50 [3] [nM] | Cmax [5] [µM] | remaining at 0.5 h [7] [%] | clearance [8] [mL/min/kg] | bioavailability [10] [%] | Cmax [11] [µM] | AUC(0-inf) [12] [ng·h/mL] | Vd [13] [L/kg] | AUC(0-inf) [15] [ng·h/mL] | remaining at 0.5 h [16] [%] | Tmax [17] [min] | pIC50 [1] | pIC50 [2] | pIC50 [4] | other results
1 | CN1CCC2(CC1)NC(=O)c1cc(/C=C/C(=O)NO)ccc1O2 | 99 |  |  |  |  |  |  |  |  |  |  | 6.05 | 5.83 | 5.57 | 
2 | O=C(/C=C/c1ccc2c(c1)C(=O)NC1(CCN(Cc3ccc(F)cc3)CC1)O2)NO | 103 | 5.05 | 71 | 44.3 | 35 | 13 | 1880 | 3.1 | 1980 | 98 | 5 | 6.30 | 6.02 | 5.78 | half-life [6]: 414 min; solubility [9]: > 200 µM; inhibition (INH) [14]: 70%
3 | CN1CCC2(CC1)Oc1ccc(/C=C/C(=O)NO)cc1C(=O)N2C | 527 |  |  |  |  |  |  |  |  |  |  | 5.85 | 5.77 | 5.45 | 
4 | O=C(/C=C/c1ccc2c(c1)C(=O)CC1(CCN(Cc3ccc(F)cc3)CC1)O2)NO | 108 | 1.83 |  | 55.8 | 27.6 | 11 | 1490 | 5.9 | 1240 |  | 15 | 6.11 | 6.17 | 5.88 | pIC50 [20]: 7.05; pIC50 [31]: 5.62; pIC50 [26]: 6.51; pIC50 [29]: 6.72
5 | CN1C(=O)c2cc(/C=C/C(=O)NO)ccc2OC12CCNCC2 | 204 |  |  |  |  |  |  |  |  |  |  | 4.92 | 4.85 | 4.75 | 

The next lines start with results.

Row | IC50 [3] [nM] | Cmax [5] [µM] | remaining at 0.5 h [7] [%] | clearance [8] [mL/min/kg] | bioavailability [10] [%] | Cmax [11] [µM] | AUC(0-inf) [12] [ng·h/mL] | Vd [13] [L/kg] | AUC(0-inf) [15] [ng·h/mL] | remaining at 0.5 h [16] [%] | Tmax [17] [min] | SMILES | pIC50 [1] | pIC50 [2] | pIC50 [4] | other results
6 | 83 | 2.71 | 77 | 54.5 | 42.8 | 13.5 | 1530 | 8.5 | 1960 | 75 | 15 | O=C(/C=C/c1ccc2c(c1)C(=O)NC1(CCN(Cc3ccccc3)CC1)O2)NO | 6.29 | 6.24 | 5.85 | half-life [6]: 804 min; T/C [18]: 0.33; Activity [19]: Active; pIC50 [20]: 7.06; Activity [21]: Active; solubility [9]: > 200 µM; Activity [22]: Dose-dependent effect; Papp A→B at 2 h [23]: 0.4 ×10⁻⁶ cm/s; inhibition [24]: Dose-dependent effect; Activity [25]: Non-toxic; pIC50 [26]: 6.72; Activity [27]: Dose-dependent effect; inhibition [28]: Active; pIC50 [29]: 6.96; inhibition (INH) [14]: 54%; T/C [30]: 0.59
7 | 136 |  |  |  |  |  |  |  |  |  |  | CN1C(=O)c2cc(/C=C/C(=O)NO)ccc2OC12CCN(Cc1ccccc1)CC2 | 6.01 | 5.88 | 5.65 | 
8 | 540 |  |  |  |  |  |  |  |  |  |  | O=C(/C=C/c1ccc2c(c1)C(=O)N(Cc1ccccc1)C1(CCN(Cc3ccccc3)CC1)O2)NO | 5.73 | 5.76 | 5.58 | 
9 | 91 |  | 68 |  |  |  |  |  |  | 46 |  | O=C(/C=C/c1ccc2c(c1)C(=O)NC1(CCN(CCc3ccccc3)CC1)O2)NO | 6.33 | 6.31 | 5.85 | 
